Assay outcomes from PubChem.
PvdQ inh: P. aeruginosa PvdQ acylase inhibition; inhibition, % at 10 µM; 340,000 tested, 0.063% active; AID 488965; purified PvdQ acylase, fluorescence plate reader; in the data active = inhibition above about 30%, passing the limit was not always enough; inconclusive = no clear call, values can overlap the other calls;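 note: 0% = vehicle neutral wells and 100% = reference inhibitor wells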
SR-BI uptake up: enhances SR-BI lipid uptake from DiI-HDL; CHO ldlA[mSR-BI] cells, DiI-HDL uptake fluorescence, 3 h; 100 = double the neutral-control signal; activation, % at 12.5 µM; 320,000 tested, 0.096% active; AID 504775;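 active = mean replicate activation of at least 60% and every replicate at or above 60%; inconclusive = mean or all-replicate condition met, but not both; inactive = mean below 60% and not all replicates reaching 60%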;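 note: 0% = median plate neutral-control signal and 100% = twice that signal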
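Material: SR-BI-overexpressing, LDLR-lacking CHO cells | Dosing: Single compound concentration, delivered by pin transfer | Probe or stimulus: Labelled HDL, 10 µg/mL | Signal: Bottom-read cell fluorescence after medium removal, ex 550/em 595 nm | Schedule: 3 h, 37 °C | Evaluation: HDL uptake via cellular fluorescence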
rRNA inh HTS: inhibits bacterial ribosomal RNA function over humanized ribosomes; E. coli WT GFP vs humanized-ribosome RFP mutants, fluorescence, 24 h; stronger effect = lower value; DMSO median 0, no signal -100; GFP signal change (wild-type ribosome), % (test concentration not listed); 350,000 tested, 1.6% active;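 active = significant combined selectivity score with lowered wild-type GFP, culture density cut under 30%, mutant RFP and density less affected; inactive = any of these conditions unmet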
dFosB activator: activators of mouse delta FosB homodimer; 340,000 tested, 0.99% active; activation, % at 25 µM; purified delta FosB, TAMRA-CDK5 oligo fluorescence polarization; percent of positive-control signal above neutral wells; AID 493131; P13346;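 active = mean activation above about 17%, with every replicate also reaching it, limit read from the data, passing the limit was not always enough; inconclusive = only one of the two conditions met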
Target sequence (P13346 whole entry, looked up): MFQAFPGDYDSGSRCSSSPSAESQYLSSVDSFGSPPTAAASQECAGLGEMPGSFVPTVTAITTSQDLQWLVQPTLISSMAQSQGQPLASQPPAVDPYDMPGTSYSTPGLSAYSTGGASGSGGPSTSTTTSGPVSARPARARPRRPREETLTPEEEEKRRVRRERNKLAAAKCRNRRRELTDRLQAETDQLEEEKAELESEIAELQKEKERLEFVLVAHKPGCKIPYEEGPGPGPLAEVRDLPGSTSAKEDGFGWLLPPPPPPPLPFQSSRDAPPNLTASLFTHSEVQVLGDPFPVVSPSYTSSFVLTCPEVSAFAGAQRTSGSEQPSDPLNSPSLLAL
SR-BI DiI inh: inhibitors of mouse SR-BI mediated HDL lipid uptake. Q61009. ldlA[mSR-BI] CHO cells, DiI-HDL uptake fluorescence, 3 h. inhibition, % at 12.5 µM. 320,000 tested, 0.96% active;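 active = mean replicate inhibition of at least 70% and a set share of replicates each scoring 70 or more; inconclusive = meets just one of the two criteria; inactive = fails both criteria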;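 note: 0% = median of neutral control wells and 100% = median of positive control wells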
XiGFP reactiv: activators of X-chromosome reactivation in mouse fibroblasts | XiGFP mouse fibroblasts, % GFP-positive cells imaging, 3 d; cells co-treated with 5-aza-dC sensitizer; scaled so ellipticine positive control = 100% | 360,000 tested, 0.055% active | activation, % at 7.58 µM;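 active = mean normalized replicate activation at least 10% and every replicate at or above 10%; inconclusive = only one of the two criteria met; inactive = mean below 10% and not all replicates reach 10%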;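 note: 0% = median of on-plate neutral control wells and 100% = ellipticine 6 µM median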
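System: 68-5-11 XiGFP fibroblast line | Buffer or medium: DMEM containing 5-aza-dC | Compound: Single point | Times: Compounds 3 days, fix/stain 15 min at room temperature | Benchmarks: Positive control ellipticine, 6 µM final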
An asterisk follows results filed as active; ? = inconclusive; · = not tested or not shown. The list is not random: actives were taken first. Their share in the collection is about 2.6%.

SMILES	PvdQ inh	SR-BI uptake up	rRNA inh HTS	dFosB activator	SR-BI DiI inh	XiGFP reactiv
COc1ccccc1/C=C/C=N/n1c(-c2ccncc2)n[nH]c1=S	7	2	·	-2	-2	·
CC(=O)N(CCOc1ccccc1)CCOc1ccccc1	-10	-20	-23*	-2	20	1
Cn1ccc(/C=N/N=C2/NC(=O)CS2)n1	11	4	-43*	-7	-4	0
CCN=C(Nc1ccc(Cl)cc1)c1cccnc1	-6	22	·	2	-22	·
CCC(C)(C(=O)NC1CCCCC1)N(Cc1cccs1)C(=O)Cc1cccs1 (configuration not stated)	-6	5	·	-12	-5	·
O=C(Nc1nc2c(cc3c4c(cccc42)CC3)s1)c1ccccc1Cl	16	-76	-1	-12	76*	0
C[C@H](CO)N1C[C@H](C)[C@H](CN(C)Cc2ccccc2)Oc2ccc(NS(C)(=O)=O)cc2C1=O	·	·	2	·	·	?
CCOC(=O)CCc1c(C)nc2cc(-c3ccc(F)cc3)[nH]n2c1=O	-20	1	·	-7	-1	·
CCCCNC(=S)N1CCN(c2ccc(C(C)=O)cc2)CC1	1	-11	-22*	0	11	0
COc1cc(OC)cc(-c2c(-c3cccs3)c3cc(-c4ccc(OC)c(F)c4)ccc3n2C)c1	-13	-59	-1	-4	59	0
CCC1(C)Cc2ccccc2-c2nc(NCCCO)[nH]c(=O)c21 (configuration not stated)	-14	-10	-28*	3	10	0
Cc1ccc(CNC(=O)CN2C(=O)NC(C)(c3cccc(Br)c3)C2=O)cc1 (configuration not stated)	-8	-15	-29*	-5	15	0
COc1ccccc1C(=O)NC(CCSC)C(=O)OCC(=O)N1CCCC1=O (configuration not stated)	-8	9	6	1	-9	0
Oc1ccccc1C1=NN(c2ccccc2)C(c2ccc(F)cc2)C1 (configuration not stated)	-10	-74	7	1	74*	0
CN=c1scc(-c2ccccc2F)n1/N=C/c1ccc[nH]1	-4	-65	-22*	-2	65	0
CC(=O)OC1OCCOC1NC(=S)Nc1cccc(C(F)(F)F)c1 (configuration not stated)	-17	25	2	-5	-25	0
CCN(CC(=O)Nc1ccc(NC(C)=O)cc1)C(=O)c1ccc(N2CCCC2)c([N+](=O)[O-])c1	-8	3	-3	-7	-3	0
CN(Cc1ccco1)C(=O)c1c[nH]c2ccc(S(=O)(=O)Nc3ccc4c(c3)OCCO4)cc2c1=O	-1	12	6	-11	-12	0
COc1ccc2cc(-c3cc(C(=O)OCC(=O)Nc4c(C)n(C)n(-c5ccccc5)c4=O)c4ccccc4n3)ccc2c1	2	-76	·	0	76*	0
COCCNC(=O)CSc1ccc(-c2nc3ccccc3[nH]2)cn1	-11	·	0	-8	·	0
NS(=O)(=O)c1ccc(CCNC(=O)C(=O)NCC2OCCN2S(=O)(=O)c2cccs2)cc1 (configuration not stated)	-19	4	1	-3	-4	0
C/C(CCC1CC(C)OC1=O)=N\NC(N)=S (configuration not stated)	0	-71	15	1	71*	0
COc1ccc(C(=O)Nc2ccccc2C(=O)O)cc1NC(=O)C(c1ccccc1)c1ccccc1	-10	·	-36*	-23	·	0
O=C(COc1ccc(S(=O)(=O)N2CCCCC2)cc1)NC1CCCCC1	-2	17	·	0	-17	·
Cc1cccc(CN2CCN(C3CN(Cc4cn(Cc5ccc(Cl)cc5)nn4)S(=O)(=O)C3)CC2)c1 (configuration not stated)	·	·	-25*	·	·	0
SMILES	PvdQ inh	SR-BI uptake up	rRNA inh HTS	dFosB activator	SR-BI DiI inh	XiGFP reactiv
Cc1nc(NC2=NCN(CCCN3CCOCC3)CN2)nc2c(C)cccc12	3	21	·	32*	-21	·
O=C1c2ccccc2C(=O)N1CC(O)COCc1ccccc1 (configuration not stated)	7	5	·	-5	-5	·
COc1ccc2cc(C(=O)C3CCCN(C(=O)C4=NN(C)C(=O)CC4)C3)ccc2c1 (configuration not stated)	-13	-1	-26*	-8	1	0
COc1cccc(NC(=O)CN(C)CC(=O)Nc2ccc(Br)cc2)c1	-17	-5	-34*	-1	5	0
CN(C)c1ccc(NC(=O)CN2CCN(CC(=O)Nc3ccc(F)cc3)CC2)cc1	-15	-51	·	-2	51	·
CN1CCN(C(=O)C[C@@H]2C[C@@H]3c4cc(NC(=O)c5cccnc5)ccc4O[C@@H]3[C@@H](CO)O2)CC1	·	·	1	·	·	0
O=C(Nc1ccc(NC(=O)c2cccs2)cc1)c1ccc2c(c1)OCCO2	-8	·	13	17*	·	0
CCc1ccc(/C=N/NC(=O)Cc2ccc(OC)c(OC)c2)s1	-16	14	-24*	-13	-14	0
Cc1nc(CS(=O)(=O)c2ccccn2)sc1C(=O)NNC(=O)c1c(F)cccc1Cl	0	1	14	0	-1	0
O=C(NCCCc1nc2ccccc2[nH]1)c1ccco1	-11	-1	-3	-6	1	0
COc1ccccc1CNC(=O)COC(=O)c1cccnc1SCC(=O)NCc1ccccc1OC	9	-45	2	41*	45	0
Oc1c(Cl)cc(Cl)cc1/C=N/Nc1ncc(Br)cn1	10	-130	5	2	130*	0
O=C1CCC2S/C(=C/Nc3ccc(C(F)(F)F)cc3)C(=O)N12 (configuration not stated)	-14	-34	17	-4	34	0
O=c1c2ccccc2n2c(=S)[nH]nc2n1-c1ccccc1	-1	·	-7	6	·	0
CC(C)(C)c1ccc(OCc2ccc(C(=O)N/N=C/c3ccc(O)c(O)c3)cc2)cc1	-10	-107	7	-6	107*	7
C/C(=N\Nc1cc(-c2ccccc2)nc(-c2ccccc2)n1)c1ccc(O)c(C)c1	-4	-94	-2	-13	94*	0
COc1ccccc1NCC(O)COc1ccc(C(C)(C)C)cc1 (configuration not stated)	-11	-12	-39*	-7	12	0
N#Cc1cc(C(=O)c2cc(F)ccc2O)cn(Cc2ccccc2)c1=O	4	1	-24*	-4	-1	0
Cc1coc2c(C)c3oc(=O)cc(-c4ccccc4)c3cc12	-11	-50	·	3	50	·
